# Fewer inactive variants are shown than the library holds.
# B1: tRNA (parent)
# chain: GUUCCGUUGGCGUAAUGGUAACGCGUCUCCCUCCUAAGGAGAAGACUGCGGGUUCGAGUCCCGUACGGAACG
# Variants of: B1
# Assay: yeast fitness relative to wild type (ratio to wild type); higher = fitter; tRNA-Arg(CCU), competitive growth, 37 C, YPD
# How it was run: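 The tRNA-Arg(CCU) gene variants were made by chemical synthesis with a 3% per-site mutation rate at 69 sites and inserted at the native genomic locus of Saccharomyces cerevisiae. After pooling, the strains were competed in YPD at 37°C for 24 hours in six parallel replicates. Gene amplicons from the start population and each end population were read by 100-nucleotide paired-end sequencing, and Darwinian fitness relative to wild type was taken from genotype frequency changes. Genotypes needed ≥ 100 starting reads, and estimates < 0.5 were set to 0.5.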
row,Variant,yeast fitness
1,GUUCCGUUGGCGUAAUGGUAGCGCGUCUCCCUCCUAAGGAGACGACUGCGGGUUCGAGUCCCGUACGGAACG,0.966
2,GUUCCGUUGGCGUAAUGGUAGCGCGUCUCCCUCCUAAGGAGAGGACUGCGGGUUCGAGUCCCGUACGGAACG,1.04
3,GUUCCGUUGGCGUAAUGGUAGCGCGUCUCCCUCCUAAGGAGAAGGGUGCGGGUUCGAGUCCCGUACGGAACG,0.802
4,GUUCCGUUGGCGUAAUGGUAGCGGGUCUCCCUCCUAAGGAGAAGACUCCGGGUUCGAGUCCCGUACGGAACG,≤ 0.5
5,GUUCCGUUGGCGUAAUGGUAGCGCGUUUCCCUCCUAUGGAGAAGUCUGCGGGUUCGAGUCCGGUACGGAACG,≤ 0.5
6,GUUCCGUUGGCGUAAUGGUAGCGCGUAUCCCUCCUAUGGAGAAGACUGCAGGUUCGAGUCCCGUAUGGAACG,≤ 0.5
7,GUUCCGUUGGCGUAAUGGUAGCGCGUAUCCCUCCUAUGGAGAAGAUUGCGGGUUCGAGUCCCGUAUGGAACG,≤ 0.5
8,GUUCCGUUGGCGUAAUGGUAGCGCGUCUCCCUCCUAAGGAGAUGACUGCGGGUUCGAGUCACGUACGGAACG,≤ 0.5
9,GUUCCGUUGGCGUAAUGGUAGUGCGUCUCCCUCCUAAGGAGAAGACUGCGGGUUCGAGUACCGUACGGAACG,≤ 0.5
10,GUUCCGUUGGCGUAAUGGUAGUGGCUCUCCCACUUAAGCAGAAGGCUGCGGGUUCGAGUCCCGUACGGAACG,≤ 0.5
11,GUUCCGUUGGCGUAAUGGUAGCGCGUCUCCCUCCUAAGGAGUAGACUGCGGGUUCGUGUCCUGUACGGAACG,≤ 0.5
12,GUUCCGUUGGCGUAAUGGUAGCGAGUCUCCCUCCUAAGGAGAAGACUGCGGGUUCGAGUCCCGUACGGAACG,0.661
13,GUUCCGUUGGCGUAAUGGUAGCGGGUCUCCCUCCUAAGGAGAAGACUGCGGGUUCGAGUCCCGUACGGAACG,0.642
14,GUUCCGUUGGCGUAAUGGUAGCGUGUCUCCCUCCUUAGGAGAAGACUGCGGGUUCGAGUCCCGUAUGGUACG,≤ 0.5
15,GUUCCGUUGGCGUAAUGGUAGCGCGUCUCCCUCCUAAGGAGAAGCCUGCGGGUUCGAGUCCCGUAUGGAACG,0.555
16,GUUCCGUUGGCGUAAUGGUAGUGCGUCUCCCUCCUAAGGAGAAGACUGCGGGUUCGAGUCCCGUACGGAUCG,0.619
17,GUUCCGUUGGCGUAAUGGUAGCGCGUCUCCCUCCUAAGGAGUAGACUGCGGGUUCGAGUCCCGUACGCAACG,0.539
18,GUUCCGUUGGCGUAAUGGUAGUGCGUCUCCCUCCUAAGGAGAAGACUGCGGGUUCGAGUCCCGUACGGAACG,0.683
19,GUUCCGUUGGCGUAAUGGUAGAGCGUCUCCCUCCUAAGGAGAAGACUGCGGGUUCGAGUCCCGUACGGAACG,0.834

row,Variant,yeast fitness
1,GUUCCGUUGGCGUAAUGGUAGCGGGUCUCCGUCCUAAGGAGAUGACUGCGGGUUCGAGUCCCGUACGGAACG,≤ 0.5
2,GUUCCGUUGGCGUAAUGGUAGCGUGUCUCCCUUCUAAGGAGAAGACUGCGGGUUCGAGUCCCGUACGGAACG,≤ 0.5
3,GUUCCGUUGGCGUAAUGGUAGAGCGUCUCCCUCCUAAGGAGAAGACUGCGGGUUCAAGUCCCGUACGGAACG,0.763
4,GUUCCGUUGGCGUAAUGGUAGCGCGUGUCCCUCCUAAGGAGAAGACUGCGGGUUCGAGUCCCGUACAGAACG,≤ 0.5
5,GUUCCGUUGGCGUAAUGGUAGCGCGUCUACCUCCUAAGGAGAAGACUGCGGGUUCGAGUCCCGUACGGAACG,0.693
6,GUUCCGUUGGCGUAAUGGUAGUGCGUCUCCCUCCUAAGGAGUAGACUGCGGGUUCGAGUCCCGUACGGUACG,≤ 0.5
7,GUUCCGUUGGCGUAAUGGUAGCGCGUCUCCCUCCUAAGGAGUAGACUGUGGGUUCGAGUCCCGUACAGAACG,≤ 0.5
8,GUUCCGUUGGCGUAAUGGUAGCGCGUCUCCCUCCUAAGGAGAAGACUGCGGGUUCGAGUCCCGUACGGAUCG,1
9,GUUCCGUUGGCGUAAUGGUAGCGUGUCUCCCUCCUAAGGAGAACACUGCGGGUUCGAGUCCCGUACGGAACG,0.583
10,GUUCCGUUGGCGUAAUGGUAGCGCGUAUCCCUCCUAAGCAGAAGACUGCGGGUUUGAGUCCCGUCCGGAACG,≤ 0.5
11,GUUCCGUUGGCGUAAUGGUAGUGCGUCUCCCUCCUAAGGAGACGACUGCGGGUUCGAGUCCCGUACGGAACG,0.57
12,GUUCCGUUGGCGUAAUGGUAGCGCGUAUCCCUCCUAAGGAGAAGACUGCGGGUUCGAGUCCCGUACCGAACG,≤ 0.5
13,GUUCCGUUGGCGUAAUGGUAGUGCGUCUCCCUCCUAAGGAGAAGACUGCGGGUUCGAGUCCCCUACGGCACG,0.524
14,GUUCCGUUGGCGUAAUGGUAGGGCGUCUGCCUCCUAAGGAGAAGACUGCGGGUUCGAGUCCCGUACGGAACG,≤ 0.5
15,GUUCCGUUGGCGUAAUGGUAGUGCGUCUCCCUCCUAAGGAGAAGACUGCGGGUUCGAGUCCCGUACAGAACG,0.575
16,GUUCCGUUGGCGUAAUGGUAGUGCGUCUCCCUCCUAAGGAGAAGCCUGCGGGUUCGAGUCCCGUACGGAACG,0.539
17,GUUCCGUUGGCGUAAUGGUAGUGCGUCUCCCUCCUAAGGAGAAGACUGCGGGUUUGAGUCCCGUACGGAACG,0.567
18,GUUCCGUUGGCGUAAUGGUAGCGAGUCUCCCUCCUAAGGAGAUGACUGCGGGUUCGUGUCCCGUAAGGAACG,0.574
19,GUUCCGUUGGCGUAAUGGUAGCGCGUCUCCCUCCUAAGGAGACGACUGCGGGUUCGAGUGCCGUACGGUACG,≤ 0.5
